What was measured:
[1] = Antiproliferative activity against human 786-0 cells assessed as inhibition of cell viability after 48 hrs by MTT reduction assay; assay type: functional, cell-based; conditions: 786-0, 48 h
How it was run: (§1)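 Cells grown in RPMI-1640 or EMEM with 10% FBS at 37 °C under 5% CO2. Seeded at 1 × 10^4 cells/well for 12 h, then exposed to a range of compound concentrations for 48 h. Viability read by MTT reduction. 5-Fluorouracil was the positive control. Each assay was repeated three times, and IC50 reported as mean ± SD.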

[2] = Antiproliferative activity against human 22Rv1 cells assessed as inhibition of cell viability after 48 hrs by MTT reduction assay; assay type: functional, cell-based, CWR22R; conditions: 22Rv1, 48 h; how it was run: as §1
[3] = Antiproliferative activity against human A375-S2 cells assessed as inhibition of cell viability after 48 hrs by MTT reduction assay; assay type: functional, cell-based; conditions: A375-S2, 48 h; how it was run: as §1
[4] = Antiinflammatory activity in mouse RAW264.7 cells assessed as inhibition of LPS-induced nitric oxide production after 24 hrs by Griess assay; assay type: functional, cell-based; conditions: RAW264.7, 24 h
How it was run: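 RAW 264.7 macrophages seeded at 1 × 10^6 cells/well, then incubated 24 h at 37 °C with LPS (1 μg/mL), with or without test compounds. NO measured by Griess reagent (0.1% N-(1-naphthyl)ethylenediamine plus 1% sulfanilamide in 5% H3PO4), absorbance at 540 nm. NO concentration and inhibition rate calculated from a standard curve. Hydrocortisone served as positive control.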

[5] = Antiproliferative activity against human C4-2B cells assessed as inhibition of cell viability after 48 hrs by MTT reduction assay; assay type: functional, cell-based; conditions: LNCaP C4-2B; how it was run: as §1
[6] = Antiproliferative activity against human ACHN cells assessed as inhibition of cell viability after 48 hrs by MTT reduction assay; assay type: functional, cell-based; how it was run: as §1
[7] = Antiproliferative activity against human A498 cells assessed as inhibition of cell viability after 48 hrs by MTT reduction assay; assay type: functional, cell-based; conditions: A498, 48 h; how it was run: as §1

SMILES	IC50 [1] [µM]	IC50 [2] [µM]	IC50 [3] [µM]	IC50 [4] [µM]	IC50 [5] [µM]	IC50 [6] [µM]	IC50 [7] [µM]
CC(=O)O[C@H]1C=C([C@H](C)[C@H]2CC(C)=C(C)C(=O)O2)[C@@]2(C)CC[C@H]3[C@@H](C[C@@H](O)[C@@]4(O)CC=CC(=O)[C@]34C)[C@]12O	> 10	> 10	> 10	64.1	> 10	> 10	> 10
CC1=C(C)C(=O)O[C@@H]([C@@H](C)C2=C[C@H](O)[C@]3(O)[C@@H]4C[C@@H](O)[C@@]5(O)CC=CC(=O)[C@]5(C)[C@H]4CC[C@]23C)C1	> 10	> 10	> 10	36.5	> 10	> 10	> 10
CO[C@]12CC=CC(=O)[C@]1(C)[C@H]1CC[C@]3(C)C([C@H](C)[C@H]4CC(C)=C(C)C(=O)O4)=C[C@H](OC(C)=O)[C@]3(O)[C@@H]1C[C@H]2O	> 10	> 10	> 10	44.6	> 10	> 10	> 10
CC(=O)O[C@H]1C[C@H]([C@H](C)[C@H]2CC(C)=C(C)C(=O)O2)[C@@]2(C)CC[C@H]3[C@@H](C[C@H]4O[C@]45CC=CC(=O)[C@]35C)[C@@]12O	0.39	0.9	7.43	1.36	0.49	0.73	0.71
CC(=O)O[C@H]1C[C@H]([C@H](C)[C@H]2CC(C)=C(C)C(=O)O2)[C@@]2(C)CC[C@H]3[C@@H](C[C@@H](O)[C@@]4(O)CC=CC(=O)[C@]34C)[C@@]12O	> 10	> 10	> 10	43.8	> 10	> 10	> 10
CO[C@@H]1C=C([C@H](C)[C@H]2CC(C)=C(C)C(=O)O2)[C@@]2(C)CC[C@H]3[C@@H](C[C@@H](O)[C@@]4(O)CC=CC(=O)[C@]34C)[C@@]12O	> 10	> 10	> 10	18.7	> 10	> 10	> 10
CC(=O)O[C@H]1C=C([C@H](C)[C@H]2CC(C)=C(C)C(=O)O2)[C@@]2(C)CC[C@H]3[C@@H](C[C@H](O)[C@]4(O)CC=CC(=O)[C@]34C)[C@@]12O	> 10	> 10	> 10	11.6	> 10	> 10	> 10
CC1=C(C)C(=O)O[C@@H]([C@](C)(O)[C@H]2C[C@H](O)[C@H]3[C@@H]4C[C@@H](O)[C@@]5(O)CC=CC(=O)[C@]5(C)[C@H]4CC[C@@]32C)C1	> 10	> 10	> 10	71.7	> 10	> 10	> 10
CC(=O)O[C@H]1C[C@H]([C@H](C)[C@H]2CC(C)=C(C)C(=O)O2)[C@@]2(C)CC[C@H]3[C@@H](C[C@@H](O)[C@@]4(O)CC=CC(=O)[C@]34C)[C@H]12	> 10	11.6	> 10	17.6	> 10	> 10	> 10
CC1=C(C)C(=O)O[C@@H]([C@@H](C)C2=C[C@@H](O)[C@]3(O)[C@@H]4C[C@@H](O)[C@@]5(O)CC=CC(=O)[C@]5(C)[C@H]4CC[C@]23C)C1	> 10	> 10	> 10	38.2	> 10	> 10	> 10
CC1=C(C)C(=O)O[C@@H]([C@@H](C)[C@]23O[C@H]2[C@H](O)[C@]2(O)[C@@H]4C[C@@H](O)[C@@]5(O)CC=CC(=O)[C@]5(C)[C@H]4CC[C@@]23C)C1	> 10	> 10	> 10	> 100	> 10	> 10	> 10
CO[C@]12CC=CC(=O)[C@]1(C)[C@H]1CC[C@@]3(C)[C@@](O)([C@@H]1C[C@H]2O)[C@@H](OC(C)=O)[C@@H]1O[C@@]13[C@H](C)[C@H]1CC(C)=C(C)C(=O)O1	> 10	> 10	> 10	6.36	> 10	> 10	> 10

— ChEMBL document CHEMBL3860025, “Antiproliferative and Anti-inflammatory Withanolides from Physalis angulata” (J Nat Prod, 2016)
